We go through one molecule from ChEMBL document CHEMBL4038327, “Inhibitory Kappa B Kinase α (IKKα) Inhibitors That Recapitulate Their Selectivity in Cells against Isoform-Related Biomarkers” (J Med Chem, 2017).

The structures appear in SMILES notation.

The target in data set [1] is Glycogen synthase kinase-3 beta (Homo sapiens) (UniProt P49841). The experiment in a line: Inhibition of human N-terminal GST-tagged GSK3beta at 10 uM relative to control. The essentials: (§1)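 Outsourced commercial kinase panel run at a single concentration, with duplicate assay points.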
The target in data set [2] is T1, Inhibitor of nuclear factor kappa-B kinase subunit beta (Homo sapiens, UniProt O14920).
T1 sequence (O14920 whole entry): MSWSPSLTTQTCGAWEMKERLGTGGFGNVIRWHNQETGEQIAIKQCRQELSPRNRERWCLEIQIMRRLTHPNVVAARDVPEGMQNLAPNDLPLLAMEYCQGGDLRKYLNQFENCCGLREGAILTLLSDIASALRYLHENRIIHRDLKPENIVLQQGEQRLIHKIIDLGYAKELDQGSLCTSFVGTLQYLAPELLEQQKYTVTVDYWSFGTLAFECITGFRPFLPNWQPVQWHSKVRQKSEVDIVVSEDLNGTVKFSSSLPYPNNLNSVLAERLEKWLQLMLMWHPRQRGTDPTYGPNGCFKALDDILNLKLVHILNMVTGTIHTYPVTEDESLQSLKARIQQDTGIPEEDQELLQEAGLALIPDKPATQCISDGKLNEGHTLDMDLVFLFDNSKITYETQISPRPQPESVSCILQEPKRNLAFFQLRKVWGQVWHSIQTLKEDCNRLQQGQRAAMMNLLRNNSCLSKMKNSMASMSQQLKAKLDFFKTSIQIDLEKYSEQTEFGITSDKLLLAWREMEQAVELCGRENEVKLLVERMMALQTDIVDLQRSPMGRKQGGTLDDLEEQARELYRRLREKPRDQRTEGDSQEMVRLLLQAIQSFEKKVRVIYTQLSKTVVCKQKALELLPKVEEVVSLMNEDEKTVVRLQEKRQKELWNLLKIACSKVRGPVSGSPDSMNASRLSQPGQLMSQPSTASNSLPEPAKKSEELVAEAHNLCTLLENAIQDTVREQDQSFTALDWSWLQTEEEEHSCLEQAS
Briefly: Inhibition of IKKbeta in human U2OS cells assessed as TNFalpha induced IkBalpha degradation at 100 uM preincubated for 1 hr followed by TNFalpha stimulation for 30 mins by Western blot analysis. Format: cell-based. Particulars: 0.5 h; call rule not given here. The method, boiled down: (§2)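 U2OS cells were grown in McCoy's 5A medium at 37 °C under 5% CO2 and made quiescent by 24 h serum deprivation. They were then pretreated with compound before agonist stimulation in serum-free medium. Phospho-p100, IκBα levels and phospho-p65 (Ser536) were assessed by Western blot.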
A general note: A western blot detects proteins with antibodies after separation by electrophoresis.

Data set [3] concerns the target T1, Inhibitor of nuclear factor kappa-B kinase subunit beta. The experiment in a line: Inhibition of recombinant full length human IKKbeta expressed in baculovirus infected sf9 insect cells using biotinylated IkBalpha as substrate after 60 mins by DELFIA. The essentials:
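Recombinant IKKβ (37 nM) was incubated with biotinylated IκB-α (Ser32) peptide (0.375 μM) and 40 μM ATP in Tris-HCl pH 7.5 with MgCl2, EDTA, DTT and BSA for 60 min at 30 °C. The reaction was quenched with EDTA and captured on streptavidin. Detection used anti-phospho-IκBα (Ser32/36) mAb plus Eu-anti-mouse IgG, read by time-resolved fluorescence (340/615 nm). Apparent Ki was obtained via Cheng–Prusoff, n=3.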

The target in data set [4] is T2, Inhibitor of nuclear factor kappa-B kinase subunit alpha (Homo sapiens, UniProt O15111).
T2 sequence (O15111 whole entry): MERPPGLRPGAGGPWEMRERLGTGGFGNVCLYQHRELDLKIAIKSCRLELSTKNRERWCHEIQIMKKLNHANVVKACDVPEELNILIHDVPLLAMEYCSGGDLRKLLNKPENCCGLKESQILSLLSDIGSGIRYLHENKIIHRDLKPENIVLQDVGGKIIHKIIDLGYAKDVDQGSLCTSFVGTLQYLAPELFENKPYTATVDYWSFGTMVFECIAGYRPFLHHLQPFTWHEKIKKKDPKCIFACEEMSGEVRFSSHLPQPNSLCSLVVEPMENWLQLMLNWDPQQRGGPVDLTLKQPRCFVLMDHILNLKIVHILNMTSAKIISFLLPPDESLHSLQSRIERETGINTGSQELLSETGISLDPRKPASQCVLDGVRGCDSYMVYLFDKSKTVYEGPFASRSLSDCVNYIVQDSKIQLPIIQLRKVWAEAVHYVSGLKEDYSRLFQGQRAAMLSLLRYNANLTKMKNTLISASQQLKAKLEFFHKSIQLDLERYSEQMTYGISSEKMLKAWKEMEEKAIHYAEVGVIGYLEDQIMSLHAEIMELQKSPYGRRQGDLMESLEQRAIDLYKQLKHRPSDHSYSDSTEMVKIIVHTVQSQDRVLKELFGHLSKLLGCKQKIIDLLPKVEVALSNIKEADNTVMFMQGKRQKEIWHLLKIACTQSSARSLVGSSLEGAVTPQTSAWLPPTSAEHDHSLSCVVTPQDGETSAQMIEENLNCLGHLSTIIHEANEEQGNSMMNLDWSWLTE
The experiment in a line: (§3) Inhibition of IKKalpha in human U2OS cells assessed as decrease in FCS induced p100 phosphorylation at ser866/870 residues preincubated for 1 hr followed by FCS stimulation for 4 hrs by Western blot analysis. Format: cell-based. The essentials: as §2

The target in data set [5] is T3, Inhibitor of nuclear factor kappa-B kinase subunit alpha (Homo sapiens) (UniProt O15111).
T3 sequence (whole entry): T2 sequence (O15111 whole entry)
The description is as §3. Format: cell-based. The essentials:
as §2

The target in data set [6] is T4, Aurora kinase A (Homo sapiens) (UniProt O14965).
T4 sequence (whole entry): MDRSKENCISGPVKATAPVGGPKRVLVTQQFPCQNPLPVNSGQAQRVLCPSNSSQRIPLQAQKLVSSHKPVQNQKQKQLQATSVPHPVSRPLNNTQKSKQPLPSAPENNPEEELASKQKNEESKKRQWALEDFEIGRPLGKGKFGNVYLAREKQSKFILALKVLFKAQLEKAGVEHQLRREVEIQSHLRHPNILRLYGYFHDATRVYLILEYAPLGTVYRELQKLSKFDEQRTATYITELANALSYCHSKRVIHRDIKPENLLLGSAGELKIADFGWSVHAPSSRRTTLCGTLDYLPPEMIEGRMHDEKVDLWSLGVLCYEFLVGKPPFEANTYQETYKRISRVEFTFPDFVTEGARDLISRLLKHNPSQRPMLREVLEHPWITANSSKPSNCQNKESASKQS
Briefly: Inhibition of N-terminal His6 tagged recombinant human full length Aurora A expressed in Sf21 cells at 10 uM relative to control. The method, boiled down: as §1

Data set [7] addresses Calcium/calmodulin-dependent protein kinase type 1 (Homo sapiens) (UniProt Q14012). Briefly: Inhibition of N-terminal GST tagged recombinant human CaMK1 (2 end residues) expressed in Escherichia coli cells at 10 uM relative to control. The essentials: as §1
Data set [8] addresses T1, Inhibitor of nuclear factor kappa-B kinase subunit beta. The experiment in a line: Inhibition of IKKbeta in human U2OS cells assessed as decrease in TNFalpha induced p65 phosphorylation at ser536 residues at 100 uM preincubated for 1 hr followed by TNFalpha stimulation for 30 mins by Western blot analysis. Format: cell-based. Particulars: 0.5 h. The essentials:
as §2

Chain of Calcium/calmodulin-dependent protein kinase type 1 (Homo sapiens) (Q14012 whole entry, looked up): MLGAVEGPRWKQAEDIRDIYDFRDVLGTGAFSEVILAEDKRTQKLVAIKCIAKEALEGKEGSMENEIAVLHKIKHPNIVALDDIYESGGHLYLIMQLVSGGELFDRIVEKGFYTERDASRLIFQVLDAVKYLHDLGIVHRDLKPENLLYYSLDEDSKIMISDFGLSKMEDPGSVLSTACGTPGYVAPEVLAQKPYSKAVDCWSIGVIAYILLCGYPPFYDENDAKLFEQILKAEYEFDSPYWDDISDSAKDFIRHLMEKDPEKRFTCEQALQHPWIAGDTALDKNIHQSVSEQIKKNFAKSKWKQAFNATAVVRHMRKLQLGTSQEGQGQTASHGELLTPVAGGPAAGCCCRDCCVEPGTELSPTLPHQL
Chain of Glycogen synthase kinase-3 beta (Homo sapiens) (P49841 whole entry, looked up): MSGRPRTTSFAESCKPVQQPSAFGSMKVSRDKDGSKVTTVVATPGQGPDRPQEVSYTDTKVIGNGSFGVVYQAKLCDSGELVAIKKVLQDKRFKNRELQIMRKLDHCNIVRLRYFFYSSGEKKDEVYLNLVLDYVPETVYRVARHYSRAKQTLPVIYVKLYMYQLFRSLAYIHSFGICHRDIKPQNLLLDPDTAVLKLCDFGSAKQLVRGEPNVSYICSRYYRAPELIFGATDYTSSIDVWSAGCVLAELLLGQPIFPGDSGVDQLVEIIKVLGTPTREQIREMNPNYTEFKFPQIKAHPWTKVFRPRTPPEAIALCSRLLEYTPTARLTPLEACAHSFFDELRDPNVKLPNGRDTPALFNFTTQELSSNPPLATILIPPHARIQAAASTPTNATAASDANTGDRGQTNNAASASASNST

In general, inhibition refers to the change of the read-out against control, counted positive when it falls. What is called Ki is a dissociation constant, usually derived from enzyme kinetics or from competition with a known ligand. As usually defined, the IC50 is the concentration at which inhibition is half-maximal. As to `N#Cc1c[nH]c2nc(N)nc(-c3ccc(S(N)(=O)=O)cc3)c12`, the inhibition in data set [1] is over 80%; in data set [5] it was “Dose-dependent effect”; in data set [6], over 80%; in data set [7], over 80%. Moreover, the “inhibition (INH)” value in data set [2] and in data set [8] was “Active” in each case. The Ki in data set [3] was determined as 1 µM. Moreover, in data set [4], the IC50 was in the range of 5.8 to 8.8 µM.
